Screening results as filed in PubChem BioAssay.
Compounds with a hit are over-represented: about 1.6% of the library has one in this group of screens.
ATG4B inhibitor: ATG4B protease inhibitors, primary screen, biochemical, fluorescence, uHTS | ATG4B cleavage of LC3-PLA2, NBD-HPC fluorescence, 1 h | inhibition, % at 8.33 µM | 340,000 compounds, 0.51% hits | AID 504462, 2011; in the data active means inhibition above about 40%
Target sequence (Q9Y4P1 whole entry, looked up): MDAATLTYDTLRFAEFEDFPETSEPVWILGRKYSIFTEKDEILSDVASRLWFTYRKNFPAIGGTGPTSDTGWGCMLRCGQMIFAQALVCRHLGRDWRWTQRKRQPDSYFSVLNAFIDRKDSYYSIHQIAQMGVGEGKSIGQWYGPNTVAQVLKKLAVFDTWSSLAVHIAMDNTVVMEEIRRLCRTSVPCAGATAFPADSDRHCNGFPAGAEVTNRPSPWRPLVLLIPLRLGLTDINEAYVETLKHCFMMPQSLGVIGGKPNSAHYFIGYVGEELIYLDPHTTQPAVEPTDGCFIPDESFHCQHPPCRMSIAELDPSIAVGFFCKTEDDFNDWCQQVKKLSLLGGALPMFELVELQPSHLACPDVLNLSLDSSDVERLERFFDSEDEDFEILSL
HKDC1 inhibitor: HKDC1 hexokinase inhibitors, primary screen, biochemical, fluorescence, uHTS; Q2TB90; recombinant HKDC1, G6PDH/diaphorase resazurin coupled fluorescence; inhibition, % at 20 µM; 340,000 compounds, 0.16% hits; AID 493160, 2011;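 active means inhibition above about 35% when tested at 20 µM, limit read from the data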;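 further: plate controls were DMSO wells with enzyme for no effect and DMSO wells lacking enzyme for full effect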
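Assay system – recombinant HKDC1 (HK5) hexokinase enzyme, produced in-house · Input – HKDC1 at 5 µg/mL · Reagent – glucose plus 1 mM ATP as hexokinase substrates · Timing – 90 min reaction incubation at room temperature, dark · Measured by – G6PDH/diaphorase-coupled fluorescence, 1 mM NADP, 100 µM resazurin, 525/613 nm · Benchmarks – DMSO-enzyme wells negative, buffer-substituted wells positive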
PKA-R1A activ: activators of PKA-R1A holoenzyme, primary screen, biochemical, fluorescence polarization, Cy5-IP20, bovine R1A, mouse PKAc; cAMP-dependent protein kinase type I-alpha regulatory subunit (Bos taurus) + …; PKA-R1A dissociation; scaled: DMSO 0%, 113 µM cGMP 100%; activation, % at 11.4 µM; 340,000 compounds, 0.083% hits; AID 504707, 2011;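 active means percent activation above the mean of all tested compounds plus 3 SD, cut at about 19% in these data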;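 further: higher means more PKAc released from R1A so a rise in polarization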
T cell HTS: modulators of CD8 T cell-vesicle binding, primary screen, mouse 2C CD8+ T cells, flow cytometry; response (vesicle binding), % at 7 µM; AID 2052, 2009; 330,000 compounds, 0.068% hits; 2C CD8+ T cell-vesicle binding; active compounds read low;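 active means response, share of CD8 T cells binding vesicles, and their 90th percentile fluorescence all below set limits, cut at about 80% in these data, passing the limit was not always enough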;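 further: values below 100% mean blocked vesicle binding to the CD8+ T cells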
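Assay system – 2C mouse CD8+ T cells · Also added – QL9-loaded Drosophila micro-vesicles · Timing – Cell–vesicle co-incubation 1.5 h at 37 °C, staining 20 min on ice · Signal – flow cytometry of vesicle-bound cells · Measure – percent CD8+ FL2 mean versus row control · Controls – Peptide-free naked vesicles (low) and QL9 vesicles with 0.7% DMSO vehicle (high)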
PKA-R2B act: activators of PKA-R2B holoenzyme, primary screen, biochemical, fluorescence polarization, Cy5-IP20, human; cAMP-dependent protein kinase catalytic subunit beta (Homo sapiens) + cAMP-dependent …; PKA-R2B holoenzyme dissociation; R2B truncated from residue 108, S112A mutant; 0% DMSO only, 100% 113 µM cGMP; activation, % at 11.4 µM; 340,000 compounds, 0.079% hits;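 active means activation above a cutoff set at the mean over all compounds plus 3 SD, cut at about 18% in these data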;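 further: higher means more holoenzyme dissociation and a rise in polarization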
PfG6PD inh: PfG6PD enzyme inhibitors, primary screen, biochemical, fluorescence intensity, uHTS; glucose-6-phosphate dehydrogenase-6-phosphogluconolactonase (Plasmodium falciparum 3D7); PfGluPho enzyme, NADPH resazurin-diaphorase fluorescence; inhibition, % at 20 µM; 350,000 compounds, 0.78% hits; AID 504690, 2011;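 active means inhibition reaching at least a set limit at 20 µM in the primary screen, cut at about 59% in these data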;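 further: 0% = DMSO wells with substrate and 100% = DMSO wells lacking glucose-6-phosphate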
HKDC1 act conf: HKDC1 hexokinase activators, confirmation, biochemical, single concentration | shares compounds with HKDC1 inhibitor | recombinant HKDC1, G6PDH/diaphorase resazurin fluorescence; active compounds read low | inhibition, % at 20 µM | 740 compounds, 14% hits;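 active means inhibition at or below a set negative limit, negative inhibition meaning the enzyme was activated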
Active calls of the source: *; i = inactive; . = no result shown.

SMILES	ATG4B inhibitor	HKDC1 inhibitor	PKA-R1A activ	T cell HTS	PKA-R2B act	PfG6PD inh	HKDC1 act conf
CC(=NNC(=S)N1CC2CCC(CC2)C1)c1ccccn1	.	.	11	.	-6	22	.
Cc1cc(C)nc(Nc2n[nH]c(-c3ccc(C(C)(C)C)cc3)n2)n1	-4	-51	-4	158	0	-31	-21
COc1ccc(CC(=O)N(Cc2ccccc2)c2ccc(C)cc2)cc1S(=O)(=O)N1CCOCC1	-13	33	-2	i	-1	9	-30
Cc1ccccc1S(=O)(=O)N1C[C@H]2CON(C)[C@H]2C[C@H]1c1cccc(Oc2ccccc2)c1	2	0	4	.	-9	18	.
C#CCOCC1CN(C)C(=O)O1 (stereo not drawn)	.	.	-14	.	-3	-2	.
O=c1cc(O)c2sc(Nc3ccc(F)c(Cl)c3)nc2[nH]1	11	46*	.	376	.	17	-20
Cc1ccc(NC(=O)C2CCCN(c3ncnc4c3nc3n4CCCCC3)C2)cc1Cl (stereo not drawn)	4	2	-4	278	5	4	.
Cc1coc2c1C(=O)C(=O)c1c-2ccc2c(C)cccc12	-2	30	0	665	3	64*	.
Cc1cccc(NC(=O)CNC(=O)c2ccc(S(=O)(=O)NCc3ccco3)cc2)c1C	.	.	8	.	-1	-1	.
Cc1cc(C)n2nc(SCc3nnc(SCc4ccccc4C)s3)nc2n1	3	53*	1	117	1	7	69
COc1ccc(N=Cc2ccccc2O)cc1	3	-1	-2	.	-4	7	.
Cc1cc(O)c(C(=O)/C=C/c2ccc(Cl)cc2)c(=O)o1	1	10	1	238	-1	-6	.
O=C1CSC(=S)N1Nc1ccccc1	6	-44	0	.	7	26	-17
CCOC(=O)COc1ccc2ccccc2c1/C=C/[N+](=O)[O-]	-4	21	-6	285	-6	23	.
Cc1nn(-c2ccccc2)c(Cl)c1CN(C(=O)CCl)c1ccc(Cl)cc1	6	38*	0	255	-2	-5	13
COc1cc(SC)ccc1C(=O)Nc1ccc(C)cc1C	-6	5	6	247	-4	24	.
S=c1[nH]cc(-c2ccccc2)[nH]1	-4	-9	-1	i	-14	21	.
Cc1ccccc1N=C1NN=C(c2ccccc2F)CS1	10	-47	-7	185	-3	8	-40*
Cc1ccc2oc(C(=O)N3CCC(N4CCSCC4)CC3)c(C)c2c1	-8	35*	6	289	15	1	-13
CCOC(=O)/C=C(\C)Sc1cc(O)c2ccccc2c1O	7	57*	-17	.	-4	108*	54
O=[N+]([O-])c1ccc(NN=Cc2ccc(O)cc2O)nc1	0	37*	-4	.	-2	4	51
CCOc1ccc(CCNC(=O)c2ccc3c(=O)[nH]c4c(C(=O)NC(C)C)sc(=S)n4c3c2)cc1	-1	41*	-6	265	3	4	26
C#CCOCCOCCOCCNc1nc(N2CCN(C(=O)[C@H](CCCCN)n3cc(CCCC)nn3)CC2)nc(N2CCN(C(=O)[C@H](Cc3ccc(O)cc3)n3cc(CCO)nn3)CC2)n1	-11	5	-2	464	0	76*	.
O=C(O)c1ccc2c(=O)n(-c3ccccc3)c(=S)[nH]c2c1	5	84*	-14	351	3	29	-2
Cc1nnc(SCC(=O)c2c(N)n(C3CC3)c(=O)[nH]c2=O)n1-c1ccccc1	1	-4	-5	599	5	16	.
SMILES	ATG4B inhibitor	HKDC1 inhibitor	PKA-R1A activ	T cell HTS	PKA-R2B act	PfG6PD inh	HKDC1 act conf
NC(=S)N=Nc1c(O)[nH]c2ccc(F)cc12	7	9	5	144	-2	-10	.
COc1ccc(N2CCN(C(=O)COC(=O)COc3cc(C)cc(C)c3)CC2)cc1	-3	-3	-11	354	-11	10	.
Cc1c(N)c(C(C)(C)C)cc(C(C)(C)C)c1[N+](=O)[O-]	10	-3	-7	0	-13	-1	.
Cc1cc(C)c(C)c(S(=O)(=O)NCCCn2ccnc2)c1C	-5	-3	-13	384	-1	0	.
O=C1C=C(Nc2ccc(F)cc2)c2ccccc2C1=O	-13	42*	-3	238	0	8	4
CSc1ccc(NC(=O)NN(c2ccccc2)C2CCS(=O)(=O)C2)cc1 (stereo not drawn)	.	.	-5	.	6	7	.
CN(C)c1ccc(-c2c(-c3ccc4c(c3)OCO4)noc2-c2ccsc2)cn1	-1	3	5	i	-11	17	.
O=C(COC(=O)c1n[nH]c2ccccc12)c1cccc(Br)c1	-2	38*	4	235	-8	13	-30*
O=c1[nH][nH]c2c(N=Cc3ccccc3O)ccc(F)c12	7	38*	1	.	6	54	25
CCCN1C(=O)C(NC(C)=O)c2ccccc21 (stereo not drawn)	3	14	5	865	15	-3	.
COc1ccc(CC(=O)NNC(=O)c2cc(C)oc2C)cc1OC	3	-7	-10	303	4	-1	.
CCCCC(=O)NC(c1ccc(N(CC)CC)cc1)c1ccc2cccnc2c1O (stereo not drawn)	9	-46	-9	227	4	-12	-59*
COc1ccc(N2CCN(C(=S)NCCc3ccccc3)CC2)cc1	1	-3	-2	196	-15	-1	.
CCC1CCCCN1C(=O)COC(=O)c1cncc(Br)c1 (stereo not drawn)	.	.	-6	.	-10	1	.
CCn1c(SCC(=O)NC2CCCCC2)nnc1-c1ccccc1F	-7	-4	4	161	-2	3	.
O=C(OCn1ncc(Cl)c(Cl)c1=O)c1ccc(C(F)(F)F)cc1	-6	46*	-6	.	-4	8	2
O=C(O)c1ccc(N2C(=O)/C(=C/c3ccc(-c4ccc([N+](=O)[O-])cc4)o3)C=C2c2ccccc2)cc1	8	43*	3	461	16	25	1
Cc1ccc(-c2cc(C(=O)O)c3cc(Br)ccc3n2)o1	4	14	-10	310	-15	75*	.
